ALR H2O2 inh: inhibitors of human ALR sulfhydryl oxidase, primary screen, biochemical, H2O2 detection, HRP-luminol luminescence, single point; AID 485317, 2010; actives 3.8% (n = 290,000); inhibition, % (test concentration not listed); FAD-linked sulfhydryl oxidase ALR (Homo sapiens), P55789; purified ALR, DTT oxidation;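 active = mean replicate inhibition above about 79%, with every replicate also reaching it, limit read from the data; inconclusive = only one of the two criteria met; inactive = mean below limit and not every replicate reaching it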
NLRP3 yeast inh: NALP3 inflammasome inhibitors in reconstituted yeast, primary screen, luminescence, uHTS; Yeast reconstituted NLRP3/ASC/caspase-1, beta-gal luminescence, 24 h; inhibition, % at 10 µM; actives 0.39% (n = 330,000);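 active = inhibition of 50% or more; inactive = inhibition below 50%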;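 note: plate controls were induced DMSO wells for no effect and uninduced yeast grown without galactose for full effect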
Pemphigus Ab inh: inhibitors of pemphigus antibody binding to DSG3, primary screen, biochemical, bead-based, flow cytometry, scFv-GFP | DSG3-coupled beads, scFv-anti-DSG3-GFP binding; hits give low values | actives 0.48% (n = 310,000) | binding (percent of control), % at 10 µM;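 active = binding more than 3 SD below its plate's average and above zero; inconclusive = below that plate limit but binding exactly zero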;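 note: hits lower antibody fragment binding to DSG3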
Target sequence (P32926 whole entry, looked up, the tested form may be a part): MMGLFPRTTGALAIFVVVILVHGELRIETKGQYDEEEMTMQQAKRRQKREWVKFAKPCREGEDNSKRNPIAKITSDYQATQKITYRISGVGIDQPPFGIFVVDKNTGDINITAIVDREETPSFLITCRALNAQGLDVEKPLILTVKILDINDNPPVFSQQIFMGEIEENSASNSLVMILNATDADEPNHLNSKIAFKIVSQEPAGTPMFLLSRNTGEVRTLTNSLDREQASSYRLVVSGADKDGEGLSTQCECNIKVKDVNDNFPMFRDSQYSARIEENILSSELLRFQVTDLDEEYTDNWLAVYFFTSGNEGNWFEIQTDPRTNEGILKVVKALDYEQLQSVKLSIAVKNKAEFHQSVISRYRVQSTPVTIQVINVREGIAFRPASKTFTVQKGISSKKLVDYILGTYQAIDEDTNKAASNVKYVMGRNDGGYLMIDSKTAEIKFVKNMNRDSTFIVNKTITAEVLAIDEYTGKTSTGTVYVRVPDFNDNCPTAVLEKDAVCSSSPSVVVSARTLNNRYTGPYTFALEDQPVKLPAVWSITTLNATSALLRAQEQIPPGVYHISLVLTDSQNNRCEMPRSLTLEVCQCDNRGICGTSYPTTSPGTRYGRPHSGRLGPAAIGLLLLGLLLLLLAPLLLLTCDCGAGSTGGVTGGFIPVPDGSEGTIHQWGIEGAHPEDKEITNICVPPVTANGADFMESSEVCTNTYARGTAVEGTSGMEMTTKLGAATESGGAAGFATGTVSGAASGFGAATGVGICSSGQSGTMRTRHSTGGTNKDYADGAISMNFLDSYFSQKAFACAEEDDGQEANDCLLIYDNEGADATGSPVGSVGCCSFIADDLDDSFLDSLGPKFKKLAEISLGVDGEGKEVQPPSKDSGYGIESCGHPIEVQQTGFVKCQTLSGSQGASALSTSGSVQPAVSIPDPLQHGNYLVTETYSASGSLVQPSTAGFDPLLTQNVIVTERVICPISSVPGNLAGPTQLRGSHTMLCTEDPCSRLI
Arrestin-AP2 inh: inhibitors of beta-arrestin/AP2 binding, primary screen, biochemical, GPCR trafficking, flow cytometry. beta-arrestin 1 C-terminal peptide binding to AP2 beta2-adaptin appendage (human). FITC-arrestin peptide / GST-AP2 beads; AP2 beta2 appendage carries R879A mutation. inhibition, % at 10 µM. actives 0.31% (n = 340,000);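 active = inhibition above a set limit, near 3 SD of compounds lacking own fluorescence, cut at about 54% in these data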;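 note: plate controls were DMSO wells for no effect and 5 µM unlabelled arrestin peptide for full effect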
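System: GST-AP2 R879A glutathione beads | Also added: FITC-arrestin peptide, 50 nM | Times: 12 min plus 1 h, RT | Signal: Bead flow cytometry, FITC channel | Buffer or medium: PBS with 0.05% Tween 20 and 0.1% BSA | Read-out basis: Percent drop in bead-associated FITC signal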
NALP1 inh: NALP1 inflammasome inhibitors in reconstituted yeast, colorimetric, S. cerevisiae, triplicate retest; inhibition, % at 10 µM; actives 0.61% (n = 280,000); S. cerevisiae NALP1/ASC/caspase-1 growth, X-gal OD620, 72 h; in the data active = inhibition mostly above about 24%, no sharp cut-off; inactive = mostly below about 32%
PolyA inhibitor: polyadenylation inhibitors in yeast reporter cells, primary screen, luminescence, S. cerevisiae; S. cerevisiae SKY197-pL101 polyadenylation reporter, beta-gal luminescence; efflux-impaired pdr1/pdr3 knockout yeast; score 100 = 6 SD above DMSO; activity score, % at 12 µM; actives 0.02% (n = 300,000);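 active = lowest replicate activity score at least 50, where 100 means six control SD above control mean; inconclusive = lowest score under 50 but half or more replicates reach 50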;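 note: yeast exposed to compound for 9 h at 30 °C; higher score means more reporter readthrough which indicates perturbed polyadenylation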
An asterisk follows results filed as active. Only some compounds are listed: those with a hit (about 4.6% of all), similar ones and a draw of the others.

What do the screens show for `COc1ccc(CC(=O)Nc2nc3ccccc3s2)cc1S(=O)(=O)N1CCOCC1`?
ALR H2O2 inh: -4; NLRP3 yeast inh: 0; Arrestin-AP2 inh: -1; NALP1 inh: 13; PolyA inhibitor: 5

What do the screens show for `COc1ccc2[nH]cc(CCNS(=O)(=O)c3ccccc3)c2c1`?
ALR H2O2 inh: 95*; NLRP3 yeast inh: 4; Pemphigus Ab inh: 99; Arrestin-AP2 inh: 30; NALP1 inh: 18; PolyA inhibitor: -18

What do the screens show for `CC1CCN(S(=O)(=O)c2ccc3c(c2)c(=O)c(C(=O)NCc2cccs2)cn3C)CC1`?
ALR H2O2 inh: -3; NLRP3 yeast inh: -6; Pemphigus Ab inh: 83*; Arrestin-AP2 inh: -4; NALP1 inh: 41; PolyA inhibitor: -2

How did Cc1cccc(CC(=O)NCCS(=O)(=O)N2CCN(c3ccccc3)CC2)c1 do in these assays?
Pemphigus Ab inh: 98

How did CC(Sc1ccc2c(c1)OCCO2)C(=O)Nc1ncc(Cl)cc1Cl (configuration not stated) do in these assays?
ALR H2O2 inh: 99*; NLRP3 yeast inh: 13; Pemphigus Ab inh: 108; Arrestin-AP2 inh: 5; NALP1 inh: 10; PolyA inhibitor: -9

How did c1csc(CNc2ccc3c(c2)OCCO3)c1 do in these assays?
ALR H2O2 inh: 65; Pemphigus Ab inh: 102; Arrestin-AP2 inh: 8

What do the screens show for `CCc1nc2ccc(C(=O)N(C)CC(=O)Nc3ccc(F)c(F)c3F)cc2nc1CC`?
NLRP3 yeast inh: -5; Pemphigus Ab inh: 77; Arrestin-AP2 inh: -9

Results for Cc1ccc(CN(C)CCc2ccccn2)cc1 ?
ALR H2O2 inh: 96*; NLRP3 yeast inh: 21; Pemphigus Ab inh: 106; Arrestin-AP2 inh: -2; NALP1 inh: 16; PolyA inhibitor: 4

What do the screens show for `Cc1ccc(O)c(CNc2nc3ccccc3n2C(C)C)c1`?
ALR H2O2 inh: 98*; NLRP3 yeast inh: 12; Pemphigus Ab inh: 96; Arrestin-AP2 inh: -14; NALP1 inh: -46; PolyA inhibitor: 9

Results for Nc1nc(Nc2ccc(Cl)cc2)n[nH]1 ?
ALR H2O2 inh: 99*; NLRP3 yeast inh: 20; Pemphigus Ab inh: 95; Arrestin-AP2 inh: 3; NALP1 inh: -24; PolyA inhibitor: 5

Results for COc1cc(/C=N/Nc2ccc(C(F)(F)F)cn2)ccc1O ?
ALR H2O2 inh: 99*; NLRP3 yeast inh: 18; Pemphigus Ab inh: 100; Arrestin-AP2 inh: 4; NALP1 inh: 8; PolyA inhibitor: 21

Results for O=C(O)c1ccc(CNC(=O)C2CCN(S(=O)(=O)c3cccs3)CC2)cc1 ?
Pemphigus Ab inh: 100

What do the screens show for `CNC(=O)c1c(NC(=O)c2cccc(C)c2)sc2c1CCC2`?
ALR H2O2 inh: 95*; NLRP3 yeast inh: 21; Pemphigus Ab inh: 107; Arrestin-AP2 inh: 8; NALP1 inh: 20; PolyA inhibitor: -4

What do the screens show for `COc1cc(/C=C/C(=O)OC2CC3CCC2(C)C3(C)C)ccc1O` (configuration not stated)?
ALR H2O2 inh: inconclusive; NLRP3 yeast inh: 3; Pemphigus Ab inh: 96; Arrestin-AP2 inh: 7; NALP1 inh: -1; PolyA inhibitor: 3

What do the screens show for `Cc1ccc(C)c(N(C)S(=O)(=O)c2ccc3c(c2)oc(=O)n3C)c1`?
ALR H2O2 inh: 1; NLRP3 yeast inh: -3; Pemphigus Ab inh: 115; Arrestin-AP2 inh: 42; NALP1 inh: 7; PolyA inhibitor: -13

What do the screens show for `Cc1ccc(NN=C2c3ccccc3-c3ccccc32)cc1`?
ALR H2O2 inh: 89*; NLRP3 yeast inh: 24; Pemphigus Ab inh: 111; Arrestin-AP2 inh: -6; PolyA inhibitor: -14

What do the screens show for `COCCCNC(=O)c1cc(S(=O)(=O)N2CCC3(CC2)OCCO3)ccc1F`?
Pemphigus Ab inh: 108

How did CCCCCCn1c(N2CCN(c3ccccc3)CC2)nc2c1c(=O)n(C)c(=O)n2C do in these assays?
ALR H2O2 inh: 3; NLRP3 yeast inh: 19; Pemphigus Ab inh: 100; Arrestin-AP2 inh: 5; NALP1 inh: 9; PolyA inhibitor: -22

How did Cc1ccc(NNC(N)=S)cc1Cl do in these assays?
ALR H2O2 inh: 99*; NLRP3 yeast inh: 8; Pemphigus Ab inh: 93; Arrestin-AP2 inh: -3; PolyA inhibitor: 17

What do the screens show for `NC(=O)c1ccc(NC(=O)COC(=O)c2c[nH]c3ccccc23)cc1`?
NLRP3 yeast inh: 5; Pemphigus Ab inh: 97; Arrestin-AP2 inh: 5

Results for COc1ccc(C(=O)Nc2ccccc2N2CCOCC2)cc1S(=O)(=O)N1CCCC1 ?
ALR H2O2 inh: 5; NLRP3 yeast inh: 17; Pemphigus Ab inh: 103; Arrestin-AP2 inh: 2

Results for CCN(CC)CCCn1c2c(c(SCC(=O)Nc3ccc(C)c(F)c3)nc1=O)CCC2 ?
ALR H2O2 inh: 97*; NLRP3 yeast inh: 2; Pemphigus Ab inh: 107; Arrestin-AP2 inh: -4; PolyA inhibitor: -2

Results for COc1ccc(-c2n[nH]c(=S)n2C2CCCCC2)cc1 ?
ALR H2O2 inh: 89*; NLRP3 yeast inh: 19; Pemphigus Ab inh: 101; Arrestin-AP2 inh: 3; NALP1 inh: -7; PolyA inhibitor: -3

How did CCN(CC)c1ccc(NC(=O)CN2CCN(c3nc(C)cc(C)n3)CC2)cc1 do in these assays?
ALR H2O2 inh: 98*; NLRP3 yeast inh: 10; Arrestin-AP2 inh: 4; NALP1 inh: 16

Results for CCc1cc(C(=O)N(C)CC(=O)Nc2c(Cl)cccc2Cl)sc1C ?
ALR H2O2 inh: -1; NLRP3 yeast inh: 8; Pemphigus Ab inh: 106; Arrestin-AP2 inh: 10

How did Cc1oc(-c2ccccc2)cc1C(=O)Nc1cccc(C(=O)O)c1 do in these assays?
ALR H2O2 inh: 84*; NLRP3 yeast inh: 13; Pemphigus Ab inh: 111; Arrestin-AP2 inh: -2; NALP1 inh: -15; PolyA inhibitor: -2

High-throughput results (PubChem BioAssay)
